The values below come from PubChem BioAssay AID504538 (Southern Research Specialized Biocontainment Screening …, 2011).

The source made the active and inactive calls. How the calls were made is not given here.

In general, IC50 refers to the concentration that gives 50% inhibition.

System in the first assay: not listed separately
Nature of the assay: T7 lysis protection in EV36 bacteria – E. coli EV36, T7 phage, set 2, counter-screen for bacterial capsule biogenesis inhibitors, dose response (AID 504538). As to conditions: E. coli EV36 T7 phage lysis, OD600 3 h; at 100 µM (top of the series). In a few lines:
(§1)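 Detection: optical density at 600 nm, 3 h after phage infection; assay system: Escherichia coli EV36, K1 and K-12 hybrid strain; also added: T7 bacteriophage infection after compound pre-exposure; schedule: 1.5 h compound pre-exposure at 37 °C with shaking, 3 h post-infection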
As for `O=C(Nc1cccc(C2=NCCN2)c1)Nc1cccc(C2=NCCN2)c1`, the phage lysis inhibition was 88.6% (inactive). The same measure, in the same setting: under `N=C(N)SCCc1cccc(CCSC(=N)N)c1` stands 99.9% (inactive). As for `CCN(CC)c1ccc2c(-c3ccc(S(=O)(=O)O)cc3S(=O)(=O)O)c3ccc(=[N+](CC)CC)cc-3oc2c1`, the phage lysis inhibition was 110% (inactive). Still for that read-out and setting: under `COc1ccc(-c2cc(C(=O)O)c3ccccc3n2)cc1` stands 102% (inactive).

Take `Cc1cccc(-c2cc(C(=O)O)c3ccccc3n2)c1`: the phage lysis inhibition was 102% (inactive). Turning to `O=C1c2c(O)ccc(O)c2C(=O)c2c(NCCNCCO)ccc(NCCNCCO)c21`, the phage lysis inhibition was 140% (inactive).

A further assay has as its system E. coli EV36 T7 phage lysis, OD600 3 h. The description is as above.
Details: not given
In a few lines:
as §1
For `COc1cc(/C=N/N=C(N)N)ccc1OCc1ccccc1Cl`, the IC50 is 44 µM (inactive). The same measure, in the same setting: with `NC(N)=N/N=C/c1ccc(OCc2ccccc2)cc1` the figure was 45 µM (inactive).
